Laboratory results reported in ChEMBL document CHEMBL2021903, “3-Deoxy-3,4-dehydro analogs of XM462. Preparation and activity on sphingolipid metabolism and cell fate” (Bioorg Med Chem, 2012).
Calls of active or inactive are those of the source. No cut-off for these calls is given here.

Key:
HCT-116 = test: Induction of apoptosis in human HCT116 cells at 30 uM after 14 hrs by Annexin V-propidium iodide staining based flow cytometry; type: functional, cell-based
In short: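 HCT116 (clone 40–16) in low-glucose DMEM with 10% FBS and 1% penicillin–streptomycin, seeded 2.5×10⁵ cells/mL. After 24 h, medium replaced with compound-containing medium; ethanol vehicle to controls. After incubation, cells PBS-washed, trypsinized, stained with Annexin V and propidium iodide, analysed by flow cytometry. Mean ± SD, 3 experiments in triplicate.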

[1] = biological target: T1, Acid ceramidase (Homo sapiens) (UniProt Q13510); test: Inhibition of aCDase using RBM14C16 as substrate at 16 uM after 1 hr by HPLC-FD analysis
T1 sequence (whole entry): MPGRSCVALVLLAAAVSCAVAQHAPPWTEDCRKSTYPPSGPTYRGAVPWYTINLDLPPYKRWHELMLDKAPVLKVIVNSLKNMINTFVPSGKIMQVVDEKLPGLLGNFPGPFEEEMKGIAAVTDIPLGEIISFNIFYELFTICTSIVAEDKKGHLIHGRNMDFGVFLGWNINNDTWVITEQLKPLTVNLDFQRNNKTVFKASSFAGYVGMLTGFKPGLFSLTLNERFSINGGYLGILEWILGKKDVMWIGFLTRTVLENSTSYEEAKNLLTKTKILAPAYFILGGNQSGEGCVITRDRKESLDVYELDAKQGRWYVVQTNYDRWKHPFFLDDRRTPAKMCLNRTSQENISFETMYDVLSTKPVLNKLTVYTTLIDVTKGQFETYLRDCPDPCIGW

[2] = biological target: T1, Acid ceramidase (Homo sapiens); test: Inhibition of aCDase in Moh.pAS AcCer10X cells using RBM14C16 as substrate at 16 uM after 1 hr by HPLC-FD analysis; type: cell-based

inhibition [1]	inhibition [2]	Compound	Activity (HCT-116)
–	–	CCCCCCCCCCCCC/C=C/[C@@H](O)[C@H](CO)NC(=O)CCCCCCC	Active
50%	50%	CCCCCCCCCCCCC/C=C/[C@@H](O)[C@H](CO)NC(=O)C(C)(C)C	–
50%	50%	CCCCCCCCCCCCCCC[C@@H](O)[C@H](CO)NC(=O)C(C)(C)C	–
